Legend:
MDCKII-WT cells = experiment: Cellular accumulation of radiolabeled drug in MDCKII-WT cell monolayers; assay type: cell-based, canine; details: for increase in cellular accumulation compared to control: 0.03% w/w Pluronic P85 (CMC)
P-gp = P-gp (Homo sapiens, UniProt P08183); experiment: Cellular accumulation of radiolabeled drug in MDCKII-MDR1 cell monolayers; assay type: cell-based; details: for change in cellular accumulation at Pluronic P85 concentrations above the CMC / change in cellular accumulation with Pluronic P85 up to the CMC / cellular accumulation at 0.5% w/w P85 versus control without P85 / increase in cellular accumulation compared to control: MDR1 cells; for (WT/MDR1) accumulation ratio: nelfinavir
Sequence of P-gp (P08183 whole entry): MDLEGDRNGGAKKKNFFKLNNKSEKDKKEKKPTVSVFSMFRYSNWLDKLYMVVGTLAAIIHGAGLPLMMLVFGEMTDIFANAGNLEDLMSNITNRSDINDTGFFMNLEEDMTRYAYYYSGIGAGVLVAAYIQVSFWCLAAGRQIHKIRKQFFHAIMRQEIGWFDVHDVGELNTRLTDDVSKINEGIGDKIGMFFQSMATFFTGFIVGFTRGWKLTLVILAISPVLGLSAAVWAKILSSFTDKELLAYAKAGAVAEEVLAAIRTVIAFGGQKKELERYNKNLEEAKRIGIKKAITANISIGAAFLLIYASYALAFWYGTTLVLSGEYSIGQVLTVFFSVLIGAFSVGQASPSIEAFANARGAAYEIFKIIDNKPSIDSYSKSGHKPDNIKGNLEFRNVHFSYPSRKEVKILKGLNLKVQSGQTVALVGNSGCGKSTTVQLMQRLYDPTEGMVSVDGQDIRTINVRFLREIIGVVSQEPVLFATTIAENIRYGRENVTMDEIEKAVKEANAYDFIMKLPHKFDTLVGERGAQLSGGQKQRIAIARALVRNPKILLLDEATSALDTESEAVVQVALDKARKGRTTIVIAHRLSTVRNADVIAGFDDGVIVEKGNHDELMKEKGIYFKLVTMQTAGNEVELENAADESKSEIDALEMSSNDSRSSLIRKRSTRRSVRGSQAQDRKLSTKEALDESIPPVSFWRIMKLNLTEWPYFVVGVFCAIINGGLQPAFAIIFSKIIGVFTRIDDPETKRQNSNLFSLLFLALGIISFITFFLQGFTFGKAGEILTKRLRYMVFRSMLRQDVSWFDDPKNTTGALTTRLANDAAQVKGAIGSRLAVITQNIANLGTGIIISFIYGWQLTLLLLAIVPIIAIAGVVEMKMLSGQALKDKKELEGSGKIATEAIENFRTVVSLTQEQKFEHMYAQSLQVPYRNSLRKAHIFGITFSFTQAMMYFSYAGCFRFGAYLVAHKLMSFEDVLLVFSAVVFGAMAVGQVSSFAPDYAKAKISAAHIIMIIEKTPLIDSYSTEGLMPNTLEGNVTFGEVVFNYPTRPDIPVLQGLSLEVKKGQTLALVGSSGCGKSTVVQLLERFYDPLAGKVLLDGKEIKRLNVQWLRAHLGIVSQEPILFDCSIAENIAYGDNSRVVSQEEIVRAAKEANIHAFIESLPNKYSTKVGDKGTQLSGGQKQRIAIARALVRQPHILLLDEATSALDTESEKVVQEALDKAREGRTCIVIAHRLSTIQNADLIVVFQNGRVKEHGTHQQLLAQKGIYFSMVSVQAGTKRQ

[1] = Cell-free equilibrium dialysis with Pluronic P85; assay type: physicochemical; details: for time to equilibrium: equilibrium dialysis, MWCO 50,000 membrane, 37°C
Procedure, shortened: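 Two-chamber dialysis across a 50,000 Da MWCO membrane at 37°C, stirred, in pH 7.4 HEPES/bicarbonate buffer. Radiolabeled test compound was in the donor and buffer in the receiver. Below CMC, P85 was on both sides. For micellar levels, the receiver held 0.025% w/w and the donor target plus 0.005% w/w. Free fraction was receiver/donor concentration; a transfer-rate model was fitted.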

[2] = cited from earlier work
[3] = at the CMC of Pluronic P85 (0.03% w/w; printed 0.035% w/w for nelfinavir)

Compound	change in cellular accumulation at Pluronic P85 concentrations above the CMC (P-gp)	change in cellular accumulation with Pluronic P85 up to the CMC (P-gp)	equilibrium free fraction ([1]; 0.5% w/w Pluronic P85)	equilibrium free fraction ([1]; absence of Pluronic P85)	equilibrium free fraction [1, 3]	time to equilibrium [1]	cellular accumulation at 0.5% w/w P85 versus control without P85 (P-gp)	equilibrium free fraction ([1]; 0.1% w/w Pluronic P85)	drug free ([1]; 0.5% w/w Pluronic P85) [%]	change in cellular accumulation at Pluronic P85 concentrations above the CMC (MDCKII-WT cells)	change in cellular accumulation with Pluronic P85 up to the CMC (MDCKII-WT cells)	cellular accumulation at 0.5% w/w P85 versus control without P85 (MDCKII-WT cells)	increase in cellular accumulation compared to control (MDCKII-WT cells) [fold]	also measured
Nc1nc(NC2CC2)c2ncn([C@H]3C=C[C@@H](CO)C3)c2n1 [abacavir]	significant decline	significant increase	0.871 ± 0.095	1.057 ± 0.212	0.984 ± 0.083	~ 20 hrs				significant decline	no significant increase			drug associated with the micelles ([1]; 0.5% w/w Pluronic P85): roughly 10%
COc1cc2c(cc1OC)CN(CCc1ccc(NC(=O)c3cccc4c(=O)c5cccc(OC)c5[nH]c34)cc1)CC2 [GF120918]														increase in nelfinavir accumulation compared to control (MDCKII-WT cells; highest concentration of GF120918 used): 5 fold; Emax (maximal effect on nelfinavir accumulation) (MDCKII-WT cells; sigmoid Emax model, mean ± SE): 4.76 ± 0.2 DPM normalized to stock / mg protein

Now from value to compound, other results behind:

change in cellular accumulation at Pluronic P85 concentrations above the CMC (P-gp)	change in cellular accumulation with Pluronic P85 up to the CMC (P-gp)	equilibrium free fraction ([1]; 0.5% w/w Pluronic P85)	equilibrium free fraction ([1]; absence of Pluronic P85)	equilibrium free fraction [1, 3]	time to equilibrium [1]	cellular accumulation at 0.5% w/w P85 versus control without P85 (P-gp)	equilibrium free fraction ([1]; 0.1% w/w Pluronic P85)	drug free ([1]; 0.5% w/w Pluronic P85) [%]	Compound	change in cellular accumulation at Pluronic P85 concentrations above the CMC (MDCKII-WT cells)	change in cellular accumulation with Pluronic P85 up to the CMC (MDCKII-WT cells)	cellular accumulation at 0.5% w/w P85 versus control without P85 (MDCKII-WT cells)	increase in cellular accumulation compared to control (MDCKII-WT cells) [fold]	also measured
decreased significantly	increased significantly		0.953 ± 0.109	0.941 ± 0.045	~ 50 hrs	not statistically different	0.194 ± 0.02	5	Cc1c(O)cccc1C(=O)N[C@@H](CSc1ccccc1)[C@H](O)CN1C[C@H]2CCCC[C@H]2C[C@H]1C(=O)NC(C)(C)C [nelfinavir]	decreased significantly	no statistically significant enhancement	significantly lower than WT control	1.3	increase in cellular accumulation compared to control (P-gp; 0.03% w/w Pluronic P85): 6 fold; (WT/MDR1) accumulation ratio (P-gp; 0.03% w/w P85): 1.4; (WT/MDR1) accumulation ratio (P-gp; 0.5% w/w P85 (highest dose)): 1.23; (WT/MDR1) accumulation ratio (P-gp; absence of P85, 3 h accumulation): 6; drug free ([1]; 0.1% w/w Pluronic P85): 20%
no effect			0.994 ± 0.06		~ 15 hrs		0.968 ± 0.04		OC[C@@H](O)[C@@H](O)[C@H](O)[C@H](O)CO [mannitol]	no effect				
decline in accumulation	significant increase in accumulation	0.068 ± 0.007	0.827 ± 0.114	0.744 ± 0.031		not significantly different		7	CC(C)(C)NC(=O)[C@@H]1C[C@@H]2CCCC[C@@H]2CN1C[C@@H](O)[C@H](Cc1ccccc1)NC(=O)[C@H](CC(N)=O)NC(=O)c1ccc2ccccc2n1 [saquinavir]	decline in accumulation	significant increase in accumulation	not significantly different		
significant only at 0.5% w/w									CC[C@]1(O)C[C@@H]2CN(CCc3c([nH]c4ccccc34)[C@@](C(=O)OC)(c3cc4c(cc3OC)N(C)[C@H]3[C@@](O)(C(=O)OC)[C@H](OC(C)=O)[C@]5(CC)C=CCN6CC[C@]43[C@@H]65)C2)C1 [vinblastine]	significant only at 0.5% w/w			3	increase in cellular accumulation compared to control (P-gp; 0.05% w/w Pluronic P85 (maximum)): 21 fold; increase in cellular accumulation compared to control (P-gp; 0.5% w/w Pluronic P85): 10 fold; log P [2]: 1.89

Reference: paper PMC2755653 (Journal of pharmaceutical sciences, 2009)
